Rows were chosen to be rich in hits. Some 3.5% of all compounds tested hit in one or more screens of this group.
MrgX1 ag = agonists of human MrgX1 receptor, primary screen, HEK293 cells, Fluo-4 calcium flux; 0.44% of 310,000 active; B-score at 10 µM; Fluo-4 calcium fluorescence, agonist mode; active compounds read high;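 active means calcium response B-score plate-corrected fluorescence ratio at least 3 library SD, with starting fluorescence B-score inside 5 SD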
Target sequence (Q96LB2 whole entry, looked up): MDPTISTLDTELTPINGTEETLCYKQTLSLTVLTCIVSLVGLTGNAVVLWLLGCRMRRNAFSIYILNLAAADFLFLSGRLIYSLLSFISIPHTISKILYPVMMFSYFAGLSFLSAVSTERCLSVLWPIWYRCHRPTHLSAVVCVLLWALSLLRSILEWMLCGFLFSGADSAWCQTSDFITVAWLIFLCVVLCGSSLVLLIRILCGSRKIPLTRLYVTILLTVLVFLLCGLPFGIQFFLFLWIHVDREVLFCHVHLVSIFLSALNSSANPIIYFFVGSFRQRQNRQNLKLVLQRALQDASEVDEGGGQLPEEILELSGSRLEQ
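Material: MrgX1-expressing HEK293 cells / Dosing: compound as first of three additions / Incubation: overnight seeding, then 1 h dark dye loading / Signal: Fluo-4 NW calcium fluorescence / Evaluation: B-scored fluorescence response ratio / Benchmarks: positive and negative control wells on each plate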
RGS4 block = RGS4 inhibitors, primary screen, cell-based, HEK293 M3R inducible RGS4, calcium flux; B-score at 10 µM; Fluo-4 calcium flux; active compounds read high; triggered by carbachol at its EC20; 0.45% of 310,000 active;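 active means B-score, a plate-corrected calcium signal, over three deviations above library mean, with baseline fluorescence within five deviations of library mean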;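 further: RGS4 expression induced by doxycycline in cells with stable M3 receptor; B-score is computed from the integrated fluorescence ratio over baseline after carbachol; higher B-score means a larger calcium signal and so more RGS4 inhibition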
Target sequence (P49798 whole entry, looked up): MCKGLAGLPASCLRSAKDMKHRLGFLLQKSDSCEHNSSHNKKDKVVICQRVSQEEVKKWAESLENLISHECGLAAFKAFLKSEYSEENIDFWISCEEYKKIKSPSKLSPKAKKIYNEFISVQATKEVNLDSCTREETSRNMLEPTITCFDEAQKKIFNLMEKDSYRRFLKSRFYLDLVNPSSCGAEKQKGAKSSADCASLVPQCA
MrgX1 PAM = positive allosteric modulators of MrgX1, primary screen, HEK293 cells, Fluo-4 calcium flux | Mas-related G-protein coupled receptor member X1 (Homo sapiens), Q96LB2 | 0.63% of 310,000 active | B-score at 10 µM | AID 588675, 2011 | FDSS; active compounds read high;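 active means plate-corrected calcium response at least 3 library SD above typical, normal starting fluorescence, not activating the receptor alone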;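 further: compound read alongside a low EC10 to EC30 dose of BAM8-22 agonist; peak minus trough fluorescence over baseline measured at the second addition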
RGS4 pot = RGS4 potentiators or activators, primary screen, cell-based, HEK293 M3R inducible RGS4, calcium flux. carbachol calcium flux Fluo4; active compounds read low. B-score at 10 µM. 0.92% of 310,000 active;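 active means B-score of the integrated calcium signal more than 4 SD below the library mean, with starting fluorescence not abnormally high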;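 further: negative B-score means reduced calcium response which marks RGS4 activation or potentiation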
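Reagent: ECmax carbachol challenge; Test system: M3R-expressing HEK293 line, RGS4 induced by doxycycline; Schedule: overnight RGS4 induction, 30 min dye load 37 °C, 20 min compound RT; Detection: calcium dye Fluo4 fluorescence; Read-out: Agonist-evoked peak-minus-minimum fluorescence over baseline, integrated ratio, B score.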
MrgX1 antagonist = antagonists of human MrgX1 receptor, primary screen, HEK293 cells, Fluo-4 calcium flux | 1.3% of 310,000 active | BAM8-22 antagonism; active compounds read low | Mas-related G-protein coupled receptor member X1 (Homo sapiens), Q96LB2 | AID 588676, 2011 | B-score at 10 µM;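 active means calcium-response B-score plate-corrected more than 3 library SD below zero, starting fluorescence within 5 deviations, no agonist response on first addition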;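 further: peak minus trough fluorescence over baseline after final BAM8-22 challenge near maximal dose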
MrgX1 antag conf = MrgX1 receptor antagonists, duplicate retest, confirmation, HEK293 cells, Fluo-4 calcium flux; 19% of 2,300 active; remaining BAM8-22 calcium response % of control (active compounds read low), % at 10 µM; shares compounds with MrgX1 antagonist; BAM8-22 calcium flux; active compounds read low;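 active means remaining agonist calcium response no higher than 100% minus 3 SD of agonist-only control wells, with starting fluorescence near control levels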;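 further: agonist BAM8-22 given at a near maximal EC90 to ECmax level; peak minus minimum fluorescence divided by baseline after agonist addition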
HEK293 Ca flux = nonspecific calcium signal in parental HEK293, confirmation, counter-screen for MrgX1 antagonist project, parental HEK293 cells, Fluo-4 calcium flux; shares compounds with MrgX1 antagonist; Fluo-4 calcium fluorescence, FDSS; fluorescence ratio F(max-min)/F0 at 10 µM; 2% of 4,000 active;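 active means duplicate-averaged calcium fluorescence ratio at least three times the standard deviation of buffer wells, a nonspecific response in parental cells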
HEK293 Ca counter = calcium response in parental HEK293 cells, primary screen, counter-screen for MrgX1 allosteric activator project, cell-based, Fluo-4 calcium flux, duplicate; shares compounds with MrgX1 antagonist; Fluo-4 fluorescence ratio; active compounds read high; fluorescence ratio F(max-min)/F0 at 10 µM; 0.4% of 4,000 active;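 active means calcium fluorescence ratio, averaged over duplicates, at least 3 SD of the buffer-well ratio, meaning a nonspecific response in receptor-free cells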;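 further: untransfected parental HEK293 lacking MrgX1 used as counterscreen for MrgX1 allosteric activators; fluorescence change taken during the second addition on a kinetic imager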
HEK293 Ca cntr2 = calcium response in parental HEK293 cells, primary screen, counter-screen for MrgX1 agonist project, cell-based, Fluo-4 calcium flux, duplicate, agonist mode; AID 624115, 2012; shares compounds with MrgX1 antagonist; Fluo-4 calcium fluorescence (FDSS); active compounds read high; fluorescence ratio F(max-min)/F0 at 10 µM; 8.7% of 4,000 active;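 active means calcium fluorescence ratio at least three times the spread of buffer wells, meaning a non-specific response in parental cells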
Hits are given with their value; 0 = inactive; - = no result given.

SMILES	MrgX1 ag	RGS4 block	MrgX1 PAM	RGS4 pot	MrgX1 antagonist	MrgX1 antag conf	HEK293 Ca flux	HEK293 Ca counter	HEK293 Ca cntr2
O=C(NCCC1=CCCCC1)c1ccc(F)cc1	0	0	0	0	-6.2	0	0	0	0
O=C(O)CCC(=O)NCc1ccc(F)cc1	0	0	0	0	-6.3	0	0	0	0
CCOC(=O)CN1C(=O)CN(c2ccc(C)cc2)C1=O	0	0	0	0	-4.97	0	0	0	0
COCCNC(=O)c1ccc(CN2CCC(Cc3ccccc3)CC2)cc1	0	0	0	0	0	-	-	-	-
COc1cccc(/C=N/n2c(N)c(S(=O)(=O)c3cccs3)c3nc4ccccc4nc32)c1OC	0	0	0	0	0	-	-	-	-
CCN(CC)C(=O)C(=O)N/N=C/c1ccc(F)cc1	0	0	0	0	0	-	-	-	-
COc1ccc(CCNC(=O)C2CCCN(S(=O)(=O)c3cc(C)ccc3OC)C2)cc1OC (stereo not drawn)	0	0	0	0	0	-	-	-	-
CCOC(=O)Nc1nc(-c2ccc(Cl)cc2Cl)cs1	0	0	0	0	-5.6	0	0	0	0
COc1ccc(-c2cn(Cc3ccc(C(=O)c4ccccc4)cc3)nn2)cc1	0	0	0	0	0	-	-	-	-
Cn1c(=O)c2c(nc(CN3CCOCC3)n2CCc2ccccc2)n(C)c1=O	0	0	0	0	-4.9	0	0	0	0
CCOC(=O)c1cnn(-c2ccccc2)c1N	0	0	0	0	-4.72	0	0	0	0
Cc1ccc(S(=O)(=O)Cn2nnnc2C(C(C)C)N2CCN(Cc3ccco3)CC2)cc1 (stereo not drawn)	0	0	0	0	-5.7	0	0	0	0
CCOC(=O)CCc1c(C)nc2cc(C3CCCN(C(=O)OC(C)(C)C)C3)[nH]n2c1=O (stereo not drawn)	0	-	0	-	-5.38	0	0	0	0
CC(C)(C)c1ccc(Oc2ccc(NC(=O)C3CC=CCC3C(=O)O)cc2)cc1 (stereo not drawn)	0	0	0	0	-9	0	0	0	0
CC(C)C(c1nnnn1C1CCCCC1)N1CCCc2ccccc21 (stereo not drawn)	0	0	0	0	0	-	-	-	-
O=C(Nc1cc(Cl)cc(Cl)c1)c1ccno1	0	0	0	0	-4.5	0	0	0	0
CC1Cc2cc(-c3csc(NC(=O)Cc4cccs4)n3)ccc2N1S(C)(=O)=O (stereo not drawn)	0	0	0	0	-4.76	50.4%	0	0	0
O=C(OCCN1CCOCC1)c1ccc2c(c1)OCCO2	0	0	0	0	0	-	-	-	-
Cc1ccc(CNC(=O)NC2CCCCC2)cc1	0	0	0	0	-5.07	0	0	0	0
CC(C)(Oc1ccc(Cl)cc1)C(=O)NCC(c1ccco1)N1CCCCC1 (stereo not drawn)	0	0	0	0	-4.84	0	0	0	0
O=C(CNc1cccc(S(=O)(=O)N2CCOCC2)c1)Nc1ccccc1F	0	0	0	0	-5.11	0	0	0	0
COc1ccc2oc(C(=O)OCC(=O)NCc3ccco3)c(C)c2c1	0	0	0	0	-6.39	0	0	0	0
O=C(NCCN1CCN(C(=O)Nc2ccccc2)CC1)Nc1ccccc1	0	0	0	0	-6.1	0	0	0	0
Cc1ccc(Cn2c(-c3nonc3N)nc3ccccc32)cc1	0	0	0	0	0	-	-	-	-
COc1ccc(S(=O)(=O)N2CCCCC2)cc1C(=O)N1CCCC1	0	0	0	0	-5.6	0	0	0	0
SMILES	MrgX1 ag	RGS4 block	MrgX1 PAM	RGS4 pot	MrgX1 antagonist	MrgX1 antag conf	HEK293 Ca flux	HEK293 Ca counter	HEK293 Ca cntr2
CC(C)(C)c1ccc(S(=O)(=O)N2CCC(c3nc4ccc(Cl)cc4[nH]3)CC2)cc1	0	0	0	0	-6	0	0	0	0
CC1(C)CC(CC(=O)O)(c2ccc(F)cc2)CCO1 (stereo not drawn)	0	0	0	0	-6	0	0	0	0
O=C(Nc1ccc(NC(=O)c2cccs2)cc1)c1cccnc1	0	0	0	0	-5.8	0	0	0	0
COC(=O)c1cc(C(=O)NCCC(C)C)cc([N+](=O)[O-])c1	0	0	0	0	0	-	-	-	-
CCCCCCn1c(COc2ccccc2F)nnc1SCC(=O)c1c(N)n(C)c(=O)n(C)c1=O	0	0	0	0	0	-	-	-	-
Cc1sc2ncnc(NCC3(N4CCOCC4)CCCCC3)c2c1C	0	0	0	0	0	-	-	-	-
CC(C)(Oc1ccc(Cl)cc1)C(=O)NNC(=O)c1ccc(Br)o1	0	0	0	0	0	-	-	-	-
CC(=O)OCCn1c(C)[n+](CCOC(C)=O)c2cc(Cl)c(Cl)cc21	0	0	0	0	0	-	-	-	-
CCOC(=O)c1c(C)[nH]c(C(=O)CN2C(=O)NC(CC)(c3ccccc3)C2=O)c1C (stereo not drawn)	0	0	0	0	0	-	-	-	-
N#Cc1c(NC(=O)c2ccc(Cn3cc(Br)cn3)o2)sc2c1CCCCC2	0	0	0	0	0	-	-	-	-
O=C(NC1CC1)C1CCN(S(=O)(=O)c2cc(Cl)ccc2Cl)CC1	0	0	0	0	-5.39	0	0	0	0
CC1CCCN(C(=O)C2c3ccccc3C(=O)N3CCc4ccccc4C23)C1 (stereo not drawn)	0	0	0	0	-5.5	0	0	0	0
Cc1cc(C(=O)N/N=C/C=C/c2ccc([N+](=O)[O-])cc2)n[nH]1	0	0	0	0	0	-	-	-	-
C=CCc1cccc(CNc2cnc3ccccc3c2)c1O	0	0	0	0	-6.62	81.9%	0	0	0
CCN(CC)CCCNC(=O)c1cc(Cl)c(NC(=O)C2=C(C)OCCS2)cc1OC	0	0	0	0	0	-	-	-	-
C=CCn1c(C)nnc1SCC(=O)Nc1nccs1	0	0	0	0	0	-	-	-	-
Brc1ccc(CNc2cc3c(cc2Br)OCCO3)cc1	0	0	0	0	-4.5	0	0	0	0
COC(=O)C1=C(C)NC(=O)CC1c1ccc(F)c(Br)c1 (stereo not drawn)	0	0	0	0	-4.59	0	0	0	0
O=C(NCCS(=O)(=O)NC1CCCC1)c1ccc(F)cc1	0	0	0	0	-4.91	0	0	0	0

Compound activity from PubChem.
